We go through 4 compounds from ChEMBL document CHEMBL1155278, “3,4-Diaryl-isoxazoles and -imidazoles as potent dual inhibitors of p38alpha mitogen activated protein kinase and casein kinase 1delta” (J Med Chem, 2009).

In assay [1] the target is Tyrosine-protein kinase SYK (Homo sapiens) (UniProt P43405). Description: Inhibition of SYK assessed as residual activity at 0.1 uM by Cherenkov counting relative to control in presence of 20 uM ATP. An outline of the steps: (§1)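 Single-concentration screen at 0.1 μM in a 76-kinase panel. ATP for each kinase was set near its Km for ATP. Residual activity is given as a percentage of control assays without compound, mean of n = 3 ± SD.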

Assay [2] concerns the target T1, Serine/threonine-protein kinase TBK1 (Homo sapiens) (UniProt Q9UHD2).
T1 sequence (whole entry): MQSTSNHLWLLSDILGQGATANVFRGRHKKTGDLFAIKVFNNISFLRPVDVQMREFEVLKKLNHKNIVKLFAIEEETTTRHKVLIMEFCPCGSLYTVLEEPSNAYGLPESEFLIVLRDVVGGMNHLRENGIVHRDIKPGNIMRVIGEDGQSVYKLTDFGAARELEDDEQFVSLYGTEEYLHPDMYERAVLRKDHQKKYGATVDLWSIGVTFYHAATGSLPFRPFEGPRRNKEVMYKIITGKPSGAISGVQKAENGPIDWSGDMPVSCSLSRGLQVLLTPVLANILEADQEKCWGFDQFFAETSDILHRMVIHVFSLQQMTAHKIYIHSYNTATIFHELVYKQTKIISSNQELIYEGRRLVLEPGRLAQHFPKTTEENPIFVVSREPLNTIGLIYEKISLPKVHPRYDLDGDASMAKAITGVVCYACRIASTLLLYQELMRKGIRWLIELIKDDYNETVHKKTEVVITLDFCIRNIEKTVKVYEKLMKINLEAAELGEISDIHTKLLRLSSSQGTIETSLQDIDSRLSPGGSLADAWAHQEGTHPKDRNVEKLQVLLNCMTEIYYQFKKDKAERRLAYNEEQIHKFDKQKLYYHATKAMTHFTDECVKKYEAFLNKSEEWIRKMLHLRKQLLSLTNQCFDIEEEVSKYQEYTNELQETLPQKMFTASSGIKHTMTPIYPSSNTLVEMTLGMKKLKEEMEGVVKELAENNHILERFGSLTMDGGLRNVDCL
Description: Inhibition of TBK1 assessed as residual activity at 0.1 uM by Cherenkov counting relative to control in presence of 50 uM ATP. An outline of the steps: as §1

In assay [3] the target is Dual specificity mitogen-activated protein kinase kinase 1 (Homo sapiens) (UniProt Q02750). Description: Inhibition of MKK1 at 0.1 uM by Cherenkov counting in presence of 5 uM ATP. The gist of the method:
(§2)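 Single-concentration selectivity screen at 0.1 μM against a panel of 76 protein kinases. Each kinase was run at an ATP level approximating its Km for ATP. Output is mean residual activity as % of the control assay without compound, n = 3 ± SD.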

Assay [4] has as its target RAC-beta serine/threonine-protein kinase (Homo sapiens) (UniProt P31751). Description: Inhibition of PKBbeta assessed as residual activity at 0.1 uM by Cherenkov counting relative to control in presence of 50 uM ATP. The gist of the method:
as §1

The nature of assay [5]: Inhibition of PHK assessed as residual activity at 0.1 uM by Cherenkov counting relative to control. An outline of the steps:
as §2

In assay [6] the target is Serine/threonine-protein kinase Chk2 (Homo sapiens) (UniProt O96017). Put plainly: Inhibition of CHK2 assessed as residual activity at 0.1 uM by Cherenkov counting relative to control in presence of 20 uM ATP. An outline of the steps: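 Single-concentration screen at 0.1 µM across a panel of 76 protein kinases. Each kinase was run at an ATP concentration approximating its ATP Km. Results are % mean residual activity versus control assays without compound (n = 3 ± SD).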

In assay [7] the target is Casein kinase I isoform delta (Homo sapiens, UniProt P48730). Put plainly: Inhibition of CK1delta assessed as residual activity at 0.1 uM by Cherenkov counting relative to control in presence of 20 uM ATP. The gist of the method: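 CK1δ tested within a 76-protein-kinase panel with compound at 0.1 µM. ATP for each kinase was set near its Km for ATP. Read-out was residual activity as % of control assays without compound, given as mean ± SD, n = 3.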

Assay [8] deals with Insulin receptor-related protein (Homo sapiens) (UniProt P14616). Description: Inhibition of IRR assessed as residual activity at 0.1 uM by Cherenkov counting relative to control in presence of 5 uM ATP. The gist of the method: as §2
Assay [9] has as its target Protein kinase C alpha type (Homo sapiens) (UniProt P17252). Description: Inhibition of PKCalpha assessed as residual activity at 10 uM by Cherenkov counting relative to control in presence of 20 uM ATP. The gist of the method: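 Single-concentration profiling at 10 μM in a 78-kinase panel. Kinase activity is expressed as a percentage of control assays run without compound.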

In assay [10] the target is T2, Serine/threonine-protein kinase Chk1 (Homo sapiens) (UniProt O14757).
T2 sequence (whole entry): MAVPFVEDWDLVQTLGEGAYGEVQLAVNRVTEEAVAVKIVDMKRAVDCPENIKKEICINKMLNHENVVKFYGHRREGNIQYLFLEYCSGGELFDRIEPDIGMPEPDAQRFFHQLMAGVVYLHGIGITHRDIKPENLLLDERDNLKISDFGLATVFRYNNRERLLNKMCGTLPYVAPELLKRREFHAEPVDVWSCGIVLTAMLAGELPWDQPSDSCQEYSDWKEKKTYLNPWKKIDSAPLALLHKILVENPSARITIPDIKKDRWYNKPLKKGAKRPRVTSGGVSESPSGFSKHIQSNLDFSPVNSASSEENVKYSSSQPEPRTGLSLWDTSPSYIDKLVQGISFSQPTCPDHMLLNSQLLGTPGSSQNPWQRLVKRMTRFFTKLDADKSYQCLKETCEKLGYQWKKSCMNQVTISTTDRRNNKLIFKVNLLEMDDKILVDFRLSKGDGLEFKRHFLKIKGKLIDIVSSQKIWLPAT
Description: Inhibition of CHK1 assessed as residual activity at 10 uM by Cherenkov counting relative to control in presence of 20 uM ATP. The gist of the method: (§3)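 Single-point profiling at 10 µM in a panel of 78 protein kinases. Kinase activity is expressed as a percentage relative to control assays without compound.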

Assay [11] addresses Dual specificity tyrosine-phosphorylation-regulated kinase 1A (Homo sapiens) (UniProt Q13627). Put plainly: Inhibition of DYRK1A assessed as residual activity at 10 uM by Cherenkov counting relative to control in presence of 50 uM ATP. An outline of the steps: as §3
Assay [12] addresses Serine/threonine-protein kinase pim-2 (Homo sapiens) (UniProt Q9P1W9). Description: Inhibition of PIM2 assessed as residual activity at 10 uM by Cherenkov counting relative to control in presence of 5 uM ATP.
For assay [13], the target named is Homeodomain-interacting protein kinase 2 (Homo sapiens) (UniProt Q9H2X6). Description: Inhibition of HIPK2 assessed as residual activity at 10 uM by Cherenkov counting relative to control in presence of 5 uM ATP. The gist of the method: as §3
Assay [14] addresses Serine/threonine-protein kinase 26 (Homo sapiens) (UniProt Q9P289). Description: Inhibition of MST4 assessed as residual activity at 10 uM by Cherenkov counting relative to control in presence of 20 uM ATP.
Assay [15] has as its target Dual specificity mitogen-activated protein kinase kinase 1 (Homo sapiens) (UniProt Q02750). Description: Inhibition of MKK1 assessed as residual activity at 10 uM by Cherenkov counting relative to control in presence of 5 uM ATP.

Chain of Dual specificity mitogen-activated protein kinase kinase 1 (Homo sapiens) (Q02750 whole entry): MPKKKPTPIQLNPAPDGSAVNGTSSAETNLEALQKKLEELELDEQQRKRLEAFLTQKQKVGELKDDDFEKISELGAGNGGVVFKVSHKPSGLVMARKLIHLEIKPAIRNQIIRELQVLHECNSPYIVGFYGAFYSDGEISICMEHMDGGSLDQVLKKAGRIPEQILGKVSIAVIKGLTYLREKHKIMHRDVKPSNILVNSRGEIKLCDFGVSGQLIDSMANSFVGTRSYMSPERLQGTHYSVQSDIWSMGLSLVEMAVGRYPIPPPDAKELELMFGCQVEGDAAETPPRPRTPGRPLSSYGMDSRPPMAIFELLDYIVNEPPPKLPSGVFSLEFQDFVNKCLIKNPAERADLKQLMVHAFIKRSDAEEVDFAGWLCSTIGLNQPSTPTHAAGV
Chain of Serine/threonine-protein kinase Chk2 (Homo sapiens) (O96017 whole entry): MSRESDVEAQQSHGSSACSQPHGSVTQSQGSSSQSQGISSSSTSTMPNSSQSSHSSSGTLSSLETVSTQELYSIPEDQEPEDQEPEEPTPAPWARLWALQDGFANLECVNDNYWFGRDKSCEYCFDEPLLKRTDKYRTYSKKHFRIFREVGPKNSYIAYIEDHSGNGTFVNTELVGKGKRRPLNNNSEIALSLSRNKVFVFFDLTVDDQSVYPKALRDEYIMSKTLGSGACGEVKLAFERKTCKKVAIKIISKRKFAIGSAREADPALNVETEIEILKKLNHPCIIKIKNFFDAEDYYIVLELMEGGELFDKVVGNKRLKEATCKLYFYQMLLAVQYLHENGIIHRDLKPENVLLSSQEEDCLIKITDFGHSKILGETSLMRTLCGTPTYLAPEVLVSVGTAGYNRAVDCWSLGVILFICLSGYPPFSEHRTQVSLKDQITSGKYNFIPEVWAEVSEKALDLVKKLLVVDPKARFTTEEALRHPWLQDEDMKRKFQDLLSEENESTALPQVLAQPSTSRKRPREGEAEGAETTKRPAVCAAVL
Chain of RAC-beta serine/threonine-protein kinase (Homo sapiens) (P31751 whole entry): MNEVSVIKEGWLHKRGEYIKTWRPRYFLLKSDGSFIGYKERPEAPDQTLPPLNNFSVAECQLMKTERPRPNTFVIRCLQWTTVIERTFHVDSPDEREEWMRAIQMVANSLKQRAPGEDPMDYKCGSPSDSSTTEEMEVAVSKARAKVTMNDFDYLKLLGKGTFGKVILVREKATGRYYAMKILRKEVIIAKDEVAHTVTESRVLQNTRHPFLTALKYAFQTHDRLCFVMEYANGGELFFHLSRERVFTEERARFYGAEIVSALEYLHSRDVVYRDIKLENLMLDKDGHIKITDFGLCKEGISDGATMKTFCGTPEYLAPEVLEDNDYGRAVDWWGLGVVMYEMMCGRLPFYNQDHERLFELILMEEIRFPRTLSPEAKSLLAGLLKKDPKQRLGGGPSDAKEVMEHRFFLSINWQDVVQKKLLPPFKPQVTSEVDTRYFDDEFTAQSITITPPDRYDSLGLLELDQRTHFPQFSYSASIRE
Chain of Homeodomain-interacting protein kinase 2 (Homo sapiens) (Q9H2X6 whole entry, looked up): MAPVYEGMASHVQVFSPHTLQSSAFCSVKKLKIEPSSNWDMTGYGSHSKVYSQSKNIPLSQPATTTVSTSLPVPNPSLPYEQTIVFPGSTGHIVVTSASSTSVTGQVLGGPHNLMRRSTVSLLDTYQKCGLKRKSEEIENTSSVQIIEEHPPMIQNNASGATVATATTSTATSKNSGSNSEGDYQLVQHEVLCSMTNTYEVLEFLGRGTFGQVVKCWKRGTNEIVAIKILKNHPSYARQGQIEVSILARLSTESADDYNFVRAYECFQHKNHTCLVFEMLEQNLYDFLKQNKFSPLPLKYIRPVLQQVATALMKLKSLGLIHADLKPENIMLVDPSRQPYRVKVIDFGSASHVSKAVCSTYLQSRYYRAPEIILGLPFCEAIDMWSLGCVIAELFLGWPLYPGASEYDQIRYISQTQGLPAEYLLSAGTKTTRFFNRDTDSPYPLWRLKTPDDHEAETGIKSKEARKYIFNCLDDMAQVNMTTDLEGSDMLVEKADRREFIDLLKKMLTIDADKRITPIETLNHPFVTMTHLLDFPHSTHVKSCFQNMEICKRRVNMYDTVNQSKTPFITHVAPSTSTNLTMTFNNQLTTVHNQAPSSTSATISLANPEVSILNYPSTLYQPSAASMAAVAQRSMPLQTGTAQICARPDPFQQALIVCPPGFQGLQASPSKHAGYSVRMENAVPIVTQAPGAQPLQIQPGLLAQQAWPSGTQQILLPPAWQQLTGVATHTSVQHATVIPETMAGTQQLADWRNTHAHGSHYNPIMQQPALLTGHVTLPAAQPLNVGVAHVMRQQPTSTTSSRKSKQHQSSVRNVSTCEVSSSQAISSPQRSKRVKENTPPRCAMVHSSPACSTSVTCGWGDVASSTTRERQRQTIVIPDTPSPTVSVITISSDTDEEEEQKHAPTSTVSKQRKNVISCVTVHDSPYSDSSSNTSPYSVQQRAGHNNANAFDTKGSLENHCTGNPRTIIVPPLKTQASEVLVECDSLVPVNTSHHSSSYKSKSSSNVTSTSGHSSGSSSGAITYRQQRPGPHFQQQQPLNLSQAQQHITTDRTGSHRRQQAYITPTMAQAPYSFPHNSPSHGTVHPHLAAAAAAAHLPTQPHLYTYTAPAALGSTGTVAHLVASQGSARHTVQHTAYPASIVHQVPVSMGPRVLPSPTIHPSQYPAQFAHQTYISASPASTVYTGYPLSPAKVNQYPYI
Chain of Casein kinase I isoform delta (P48730 whole entry, looked up, canonical isoform): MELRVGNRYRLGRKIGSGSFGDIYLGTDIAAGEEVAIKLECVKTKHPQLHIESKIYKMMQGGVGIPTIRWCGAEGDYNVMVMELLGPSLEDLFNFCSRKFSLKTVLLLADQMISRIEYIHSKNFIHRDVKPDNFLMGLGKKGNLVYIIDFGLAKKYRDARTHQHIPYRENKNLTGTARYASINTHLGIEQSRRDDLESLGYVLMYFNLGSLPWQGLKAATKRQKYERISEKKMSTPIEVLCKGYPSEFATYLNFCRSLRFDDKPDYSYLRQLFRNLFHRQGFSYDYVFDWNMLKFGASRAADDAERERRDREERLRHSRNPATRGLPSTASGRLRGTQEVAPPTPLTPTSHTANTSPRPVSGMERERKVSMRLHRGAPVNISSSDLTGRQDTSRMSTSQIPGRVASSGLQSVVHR
Chain of Serine/threonine-protein kinase 26 (Homo sapiens) (Q9P289 2-416 limits assumed): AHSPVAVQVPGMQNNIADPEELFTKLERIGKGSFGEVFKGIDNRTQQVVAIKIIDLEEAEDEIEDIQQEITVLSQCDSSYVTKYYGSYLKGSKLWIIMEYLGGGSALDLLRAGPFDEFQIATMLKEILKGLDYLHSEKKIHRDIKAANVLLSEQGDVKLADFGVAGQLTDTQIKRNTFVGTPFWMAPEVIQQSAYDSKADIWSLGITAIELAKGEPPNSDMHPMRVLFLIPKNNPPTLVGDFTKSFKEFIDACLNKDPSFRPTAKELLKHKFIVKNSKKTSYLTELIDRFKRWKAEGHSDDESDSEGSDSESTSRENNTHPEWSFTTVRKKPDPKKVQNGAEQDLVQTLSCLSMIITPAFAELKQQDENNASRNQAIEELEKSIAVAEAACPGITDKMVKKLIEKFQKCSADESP
Chain of Serine/threonine-protein kinase pim-2 (Homo sapiens) (Q9P1W9 whole entry, looked up): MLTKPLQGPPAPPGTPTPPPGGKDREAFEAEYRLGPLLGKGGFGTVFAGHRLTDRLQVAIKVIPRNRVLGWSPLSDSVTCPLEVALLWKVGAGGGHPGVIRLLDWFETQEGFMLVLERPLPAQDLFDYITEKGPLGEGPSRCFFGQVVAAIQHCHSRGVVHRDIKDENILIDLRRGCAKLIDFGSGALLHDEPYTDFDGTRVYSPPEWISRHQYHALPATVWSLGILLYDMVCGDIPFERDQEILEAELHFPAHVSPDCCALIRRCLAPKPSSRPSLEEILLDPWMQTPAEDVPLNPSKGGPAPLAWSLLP

For orientation: inhibition means how much of the control response was suppressed. In the case of `COc1ccc(/C=C/C(=O)Nc2cc(-c3[nH]c(SC)nc3-c3ccc(F)cc3)ccn2)c(OC)c1`, the Activity came to 86% in assay [1]; 103% in [2]; 98% in assay [4]; 99% in assay [5]; 79% in [6]; 10% in [7]. In [8], the Activity is 61%. Further, the inhibition in assay [3] turned out to be 73%.

With `CC(C)c1onc(-c2ccc(F)cc2)c1-c1ccncc1`, the Activity amounted to 95% in [9]; 91% in assay [10]; 100% in assay [11]; 105% in [12]; 103% in assay [13]; 88% in [14]. Further, in assay [15], the Activity is 76%.

Consider `CC(C)c1noc(-c2ccc(F)cc2)c1-c1ccncc1`, for which the Activity in assay [9] worked out at 104%; in [10], 102%; in [11], 95%; in assay [12], 96%; in assay [13], 103%; in [14], 102%. The Activity in [15] was found to be 88%.

For `COc1ccc(/C=C/C(=O)Nc2cc(-c3[nH]c([S+](C)[O-])nc3-c3ccc(F)cc3)ccn2)c(OC)c1` (stereo not given), the Activity worked out at 86% in assay [1]; 106% in [2]; 100% in assay [4]; 102% in assay [5]; 85% in [6]; 18% in assay [7]. The Activity in assay [8] came out at 83%. For the same compound, the inhibition in assay [3] was found to be 82%.
